The values below come from the RNAGym collection of RNA variant scans (doi:10.1126/science.aae0568).

Fewer inactive variants are shown than the library holds. A value given as a limit tells only on which side of the number the result lay.

First the molecules themselves.
B1: tRNA (parent)
chain: GUUCCGUUGGCGUAAUGGUAACGCGUCUCCCUCCUAAGGAGAAGACUGCGGGUUCGAGUCCCGUACGGAACG

Variants of B1 are the subject of this series. The series is described as follows: yeast fitness relative to wild type (ratio to wild type); higher = fitter; tRNA-Arg(CCU), competitive growth, 37 C, YPD. In short, it runs like this:
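Variants of the tRNA-Arg(CCU) gene were chemically synthesised with a 3% per-site mutation rate across 69 sites and placed at the native genomic locus in Saccharomyces cerevisiae. Six parallel replicates of the pooled strains were competed in YPD at 37°C for 24 hours, and gene amplicons from the start and end populations were read by 100-nucleotide paired-end sequencing. Darwinian fitness relative to wild type was derived from changes in genotype frequencies. Genotypes required ≥ 100 starting reads, and estimates < 0.5 were set to 0.5.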
Take GUUCCGUCGGCGUACUGGUAUCGCGUCUCCCUCCUAAGGAGAAGACUGCGGGUUCGAGUCCCGUACGGAACG [U8C A15C A21U]: the yeast fitness was at most 0.5.

Consider GUUCCGUCGGCGUAAUGGUAACGCGUCUCCCUCCUAAGGCGAAGACUGCGGGUUCGAGUCCGGUACGGAACG [U8C A40C C62G], for which the yeast fitness is at most 0.5.

Turning to GUUCCGUCGGCGUACUGGUAACGCGUCUCCCUCCUAAGGAGAAGACUGCGGGUUCGAGUCCCGUACGGAACG [U8C A15C], the yeast fitness stood at 0.848.

Take GUUCCGUCGGCGUAAUGGUACCGCGUUUCCCUCCUAAGGAGAAGACUGUGGGUUCGACUCACGUUCGGAACG [U8C A21C C27U C49U G58C C61A A65U]: the yeast fitness was at most 0.5.

Consider GUUCCGUCGGCGUCAUGGUAACGCGUGUCCCUCCUAAGGAGAAGAGUGCGGGUUCGAGUCCCGUGCGGAACG [U8C A14C C27G C46G A65G], for which the yeast fitness is at most 0.5.

Consider GUUCCGUCGGCGUAAUGGUAACGCGUCUCCCUCCUAAGGAGACGACUGGGGGUUCGAGUCACGUACGGAACG [U8C A43C C49G C61A], for which the yeast fitness turned out to be 0.693.

With GUUCCGUAGGCGUAAUGGUAACGCGUCUCCCUCCUAAGGAGAAGACUGCGGGUUCGAGCCCCGUACGGAACG [U8A U59C], the yeast fitness is 0.748.

As to GUUCCGUCGGCGUACUGGUAACGCGUCUCCCCCCUAAGGAGAAGACUGCGGGUUCGAGUCCCGUACGGCACG [U8C A15C U32C A69C], the yeast fitness was at most 0.5.

GUUCCGUAGGCGUAAUGGUAACGCGUCUCCCUCCUAAGGAGAAGACUGCGGGUCCGAGUCCCGUACGGAACG [U8A U54C]: the yeast fitness was determined as 0.657.

As to GUUCCGUCGGCGUAAUGGUGACGCGUCUCCCUCGUAAGGAGAAGACUGCGGGUUCGAGUCCCGUAUGGAACG [U8C A20G C34G C66U], the yeast fitness amounted to 0.696.

As to GUUCCGUCGGCGUAAUGGUUACGCGUCUCCCUCCUAAGGAGAAGACUGCGGGUUCGGGUCCCGUACGGAACG [U8C A20U A57G], the yeast fitness was at most 0.5.

Regarding GUUCCGUCGGCGUUAUGGUAAGGCGUCUCUCUCCUAAGGAGAAGACUGCGGGUCCGAGUCCCGUACGGAACG [U8C A14U C22G C30U U54C], the yeast fitness is at most 0.5.

For GUUCCGUCGGCGUAGUGGUAACGCCUCUCCCUCCUAAGGAGAAGUCUGCGGGUUCGAGUCCCGUACGGAACG [U8C A15G G25C A45U], the yeast fitness was determined as 0.684.

Consider GUUCCGUCGGCGUAAUGGUGACGCGUCUCCCUACUAAGGAGAAAACUGCGGGUUCGAGUCUCGUACGGAACG [U8C A20G C33A G44A C61U], for which the yeast fitness was at most 0.5.

On to GUUCCGUCGGCGUAAUGGUGACGCGUCUCCCUCCUAAGGAGAAGACUGCGGGUUCGAGUCCCGUGCGAAACG [U8C A20G A65G G68A], for which the yeast fitness is at most 0.5.

In the case of GUUCCGUCGGCGUAAUGGUAGCGCGUCUCCCUCCUAAGGAGAAGACUGCGGGUUCGAGUCCCGUACGGCACG [U8C A21G A69C], the yeast fitness came out at 0.761.

Consider GUUCCGUCGGCGUAAUGGUAUCGCGUCUCCCUCCUAAGGAGAAGACUGCGGGGUCGCGUCCCGUACGGAACG [U8C A21U U53G A57C], for which the yeast fitness is at most 0.5.

For GUUCCGUCGGCGUAAUGGUGACGCGUCUCCCUCCUAAGGAGAAGACUGCGGGUUCGAGUCCCGUAUGGAACG [U8C A20G C66U], the yeast fitness amounted to 0.624.

On to GUUCCGUCGGCGUAAUGGUAGCGCGUCUCCCUCCUAAGGAGAAGACUGCGGGUUCGAGUCCCGUACGGAGCG [U8C A21G A70G], for which the yeast fitness was determined as 0.747.

Consider GUUCCGUCGGCGUAAUGGUAACGCGUCUCCCUCCUAAGGAGUAGACUGCGGGUUCGAGUCCCGUACGGAGCG [U8C A42U A70G], for which the yeast fitness was 0.729.

Regarding GUUCCGUCGGCGUACUGGUAACGCGUUUCCCUCCUAAGGAGAAGCCUGCGGGUUCGAGUCCCGUACGGAACG [U8C A15C C27U A45C], the yeast fitness is at most 0.5.

With GUUCCGUCGGCGUACUGGUAACGCGUCUCCCCCCUAAGGAGAAGACUGCGGGUUCGAGUCUCGUUUGGAACG [U8C A15C U32C C61U A65U C66U], the yeast fitness is at most 0.5.

As for GUUCCGUCGGCGUAAUGGUAACGCGUCUCCCUCCUAAGGCGAAGACUGCGGGUUGGAGUCCCGUACGGAACG [U8C A40C C55G], the yeast fitness is at most 0.5.

With GUUCCGUCGGCGUACUGGUAACGCGUCUCCCUCUUAAGGAGAAGACUGCGGGUUCGCGUCCCGUACGGAACG [U8C A15C C34U A57C], the yeast fitness was at most 0.5.

Turning to GUUCCGUCGGCGUAAUGGUAUCGCGUCUCCCACCUAAGGAGAAGACUGUGGGUUUGAGUCCCGUACGGAACG [U8C A21U U32A C49U C55U], the yeast fitness is at most 0.5.

In the case of GUUCCGUCGGCGUAGUGGAAACGCGUCUACCUCCUGAGGAGAAGACUGCGAGUUCGAGUCCCGUACGGAACG [U8C A15G U19A C29A A36G G51A], the yeast fitness is at most 0.5.

Consider GUUCCGUCGGCGUAAUGGUAUCGAGUCUCCCUCCUAAGGAGAAGACUGCGGGUUCGAGUCCCGUACGGAACG [U8C A21U C24A], for which the yeast fitness was at most 0.5.

As to GUUCCGUCGGCGUAAUGGUAACGCGUCUCCCUCCUAAGGAGAAGCCUGCGGGUUCGAGUCCCGUAUGGAACG [U8C A45C C66U], the yeast fitness amounted to 0.626.

As to GUUCCGUCGGCGUAUUGGUAAUGCGUCUCCCUCCUAAGGCGAAGACUCCGGGUCCGAGUCCUGUACGGAACG [U8C A15U C22U A40C G48C U54C C62U], the yeast fitness stood at 0.557.

Consider GUUCCGUCGGCGUACUGGUAACGCGUCUCCCCCCUAAGGAGAAGACUGCGGGUUCGAGUCCCGUACGGAACG [U8C A15C U32C], for which the yeast fitness is at most 0.5.

With GUUCCGUCGGCGUAAUGGUAACGCGUCUCCCUCCUAAGGAGGAGACUGGGGGUUCGAGUCCAGUACGGAACG [U8C A42G C49G C62A], the yeast fitness is at most 0.5.

On to GUUCCGUCGGCGUAAUGGUAUCGCGUCUCCCUCAUAAGGCGAAGACUGCGGGUUCGAGUCCCGUACGCAACG [U8C A21U C34A A40C G68C], for which the yeast fitness was at most 0.5.

Regarding GUUCCGUCGGCGUAAUGGUAACGCGUCUCCCUCCUAAGGAGAAGCUUGCGGGUUCGAGUCCCGUACGGAACG [U8C A45C C46U], the yeast fitness turned out to be 0.716.

For the variant GUUCCGUCGGCGUAAUGGUAACGCGUCUCCCUCCUAAGGAGACGACUGGGGGUUCGAGUCCCGUACGGAACG [U8C A43C C49G], the yeast fitness worked out at 0.597.

Turning to GUUCCGUCGGCGUAAUGGUAACGCGUCUCCCUCCUAAGGAGAAGACUGCGGGUUCGAGUCCCGUACGGAACG [U8C], the yeast fitness came out at 1.03.

With GUUCCGUCGGCGUAAUGGUAACGCGUCUCCCUCCUAAGGAGACGACUGCGGGUUCGAGUCCCGUACGGAACG [U8C A43C], the yeast fitness came out at 0.939.

Consider GUUCCGUCGGCGUAAUGGUAACGCGUCUCCCUCCUAAGGAGUAGACUGCGGGUUCGAGUCCCGUACGGAACG [U8C A42U], for which the yeast fitness was found to be 0.791.

With GUUCCGUCGGCGUAAUGGUUACGCGUCUUGCUCCUAGGGAGAAAACUGCGGGUUCGAGUCCCGUACGGAACG [U8C A20U C29U C30G A37G G44A], the yeast fitness is at most 0.5.
